Measurements as given in ChEMBL document CHEMBL4837245, “Discovery of VU6028418: A Highly Selective and Orally Bioavailable M4 Muscarinic Acetylcholine Receptor Antagonist” (ACS Med Chem Lett, 2021).

Experiments:
[1] = target: T1, Muscarinic acetylcholine receptor M4 (Rattus norvegicus, UniProt P08485); test: Displacement of [3H]NMS from rat muscarinic receptor M4 expressed in CHO cell membranes incubated for 3 hrs by radiometric scintillation counting analysis; set-up: species or system Cell membrane
T1 sequence (P08485 whole entry): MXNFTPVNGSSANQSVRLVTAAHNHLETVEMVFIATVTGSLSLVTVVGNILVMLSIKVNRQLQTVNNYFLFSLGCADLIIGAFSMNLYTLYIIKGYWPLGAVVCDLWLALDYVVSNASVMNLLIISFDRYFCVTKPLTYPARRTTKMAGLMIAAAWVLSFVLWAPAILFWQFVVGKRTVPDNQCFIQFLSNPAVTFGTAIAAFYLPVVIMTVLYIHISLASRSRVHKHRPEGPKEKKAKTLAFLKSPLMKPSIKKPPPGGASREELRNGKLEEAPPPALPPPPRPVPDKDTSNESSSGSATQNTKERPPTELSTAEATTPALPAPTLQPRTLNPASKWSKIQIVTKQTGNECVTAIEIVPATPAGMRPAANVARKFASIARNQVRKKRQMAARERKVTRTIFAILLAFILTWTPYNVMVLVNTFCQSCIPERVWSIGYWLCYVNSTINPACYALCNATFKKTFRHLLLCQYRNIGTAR

[2] = Clearance in Sprague-Dawley rat plasma at 1.0 mg/kg, iv measured upto 24 hrs by LC-MS/MS analysis; type: ADME, organism-based
Outline: (§1)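 Single iv and oral (suspension) dosing; iv/po doses 1/10 mg/kg in SD rat, 1/3 mg/kg in CD-1 mouse and beagle dog. Plasma PK parameters are means from two to three animals per species.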

[3] = Clearance in CD-1 mouse plasma at 1.0 mg/kg, iv measured upto 24 hrs by LC-MS/MS analysis; type: ADME, organism-based; outline: as §1
[4] = Volume of distribution at steady state in CD-1 mouse at 1.0 mg/kg, iv measured upto 24 hrs by LC-MS/MS analysis; type: ADME, organism-based; conditions: in vivo, read-out: Vdss
Outline: (§2)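 Pharmacokinetics in Sprague-Dawley rat, CD-1 mouse and beagle dog. Intravenous dose was 1 mg/kg in each species. Oral doses were given as a suspension: 10 mg/kg in rat, 3 mg/kg in mouse and dog. Each parameter is the mean of two to three animals.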

[5] = Elimination half life in Sprague-Dawley rat at 1 mg/kg, iv measured upto 24 hrs by LC-MS/MS analysis; type: ADME, organism-based; conditions: in vivo, read-out: beta t1/2 (converted); outline: as §1
[6] = Elimination half life in Beagle dog at 1 mg/kg, iv measured upto 24 hrs by LC-MS/MS analysis; type: ADME, organism-based, Canis lupus familiaris; conditions: in vivo, read-out: beta t1/2 (converted); outline: as §1
[7] = Cmax in Sprague-Dawley rat at 10 mg/kg, po measured upto 24 hrs by LC-MS/MS analysis; type: ADME, organism-based; set-up: route oral, dose 10 mg/kg, time <=24; conditions: in vivo; outline: as §1
[8] = Cmax in CD-1 mouse at 3 mg/kg, po measured upto 24 hrs by LC-MS/MS analysis; type: ADME, organism-based; set-up: route oral, dose 3 mg/kg, time <=24; conditions: in vivo; outline: as §1
[9] = Tmax in Sprague-Dawley rat at 10 mg/kg, po measured upto 24 hrs by LC-MS/MS analysis; type: ADME, organism-based; conditions: in vivo; outline: as §2
[10] = AUC (0 to infinity) in Sprague-Dawley rat at 10 mg/kg, po measured upto 24 hrs by LC-MS/MS analysis; type: ADME, organism-based; set-up: route oral, dose 10 mg/kg, time <=24; conditions: in vivo; outline: as §1
[11] = Ratio of drug concentration in brain to plasma of Sprague-Dawley rat at 1 mg/kg, iv; type: ADME, organism-based
[12] = Ratio of free drug concentration in brain to plasma of Sprague-Dawley rat at 1 mg/kg, iv; type: ADME, organism-based; conditions: read-out: K(p,uu,brain)
[13] = target: Muscarinic acetylcholine receptor M1 (Homo sapiens, UniProt P11229); test: Antagonist activity at human muscarinic M1 receptor expressed in CHO cells co-expressing Gqi5 assessed as inhibition of acetylcholine-induced calcium mobilization; type: functional
Outline: (§3)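 CHO cells stably transfected with the given human mAChR subtype. Compound added before an EC80 concentration of acetylcholine; antagonism read as calcium mobilization. One independent determination in triplicate.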

Cytochrome P450 2D6 = Cytochrome P450 2D6 (Homo sapiens, UniProt P10635); test: Time dependent inhibition of CYP2D6 (unknown origin); type: ADME
CYP1A2 = target: T2, CYP1A2 (Homo sapiens, UniProt P05177); test: Induction of CYP1A2 in human hepatocytes relative to control; type: ADME, cell-based, Hepatocyte
T2 sequence (P05177 whole entry): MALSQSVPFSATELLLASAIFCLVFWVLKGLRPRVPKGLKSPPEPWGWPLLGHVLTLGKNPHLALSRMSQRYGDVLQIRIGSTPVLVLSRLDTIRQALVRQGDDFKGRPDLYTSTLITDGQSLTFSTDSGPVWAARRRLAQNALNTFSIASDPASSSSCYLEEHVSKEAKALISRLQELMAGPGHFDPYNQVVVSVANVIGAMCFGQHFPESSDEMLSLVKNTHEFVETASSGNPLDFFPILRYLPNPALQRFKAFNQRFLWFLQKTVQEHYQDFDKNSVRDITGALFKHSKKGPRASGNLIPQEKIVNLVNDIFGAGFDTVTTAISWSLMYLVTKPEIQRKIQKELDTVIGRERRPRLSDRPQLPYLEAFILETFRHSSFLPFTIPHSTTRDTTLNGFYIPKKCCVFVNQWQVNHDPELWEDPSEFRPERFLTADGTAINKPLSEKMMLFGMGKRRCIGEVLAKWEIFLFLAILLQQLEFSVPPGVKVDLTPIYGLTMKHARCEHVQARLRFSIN

Rattus norvegicus [14] = test: Effect on haloperidol-induced catalepsy in rat assessed as reduction in mean latency to withdraw at 0.3 mg/kg, po (reference value: 43.4 +/- 4.3 sec); type: functional
Outline: (§4)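 Rat haloperidol-induced catalepsy model with oral test dosing at 0.3, 1 and 3 mg/kg alongside vehicle-treated controls. Read-out is latency to withdraw, also expressed as % reversal of catalepsy. Groups compared by ANOVA.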

Rattus norvegicus [15] = test: Effect on haloperidol-induced catalepsy in rat assessed as reduction in mean latency to withdraw at 3 mg/kg, po (reference value: 43.4 +/- 4.3 sec); type: functional; outline: as §4
[16] = target: Voltage-gated inwardly rectifying potassium channel KCNH2 (Homo sapiens, UniProt Q12809); test: Inhibition of human ERG by patch clamp assay
[17] = target: Muscarinic acetylcholine receptor M5 (Homo sapiens, UniProt P08912); test: Antagonist activity at human muscarinic M5 receptor expressed in CHO cells co-expressing Gqi5 assessed as inhibition of acetylcholine-induced calcium mobilization; type: functional; outline: as §3
Chain of Muscarinic acetylcholine receptor M5 (P08912 whole entry): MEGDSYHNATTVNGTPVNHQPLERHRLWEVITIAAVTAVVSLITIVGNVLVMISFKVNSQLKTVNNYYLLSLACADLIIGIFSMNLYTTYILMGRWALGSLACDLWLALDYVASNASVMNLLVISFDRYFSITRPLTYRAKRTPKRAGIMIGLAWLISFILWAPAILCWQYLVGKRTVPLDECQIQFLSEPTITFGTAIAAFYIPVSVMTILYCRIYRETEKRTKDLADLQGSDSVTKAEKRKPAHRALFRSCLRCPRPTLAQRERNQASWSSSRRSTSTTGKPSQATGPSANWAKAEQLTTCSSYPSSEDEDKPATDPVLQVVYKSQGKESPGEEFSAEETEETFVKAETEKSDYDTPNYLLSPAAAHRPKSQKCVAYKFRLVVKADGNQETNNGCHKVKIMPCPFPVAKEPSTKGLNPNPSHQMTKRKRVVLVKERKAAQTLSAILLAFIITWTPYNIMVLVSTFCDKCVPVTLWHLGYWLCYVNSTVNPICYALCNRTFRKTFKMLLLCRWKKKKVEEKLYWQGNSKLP

Chain of Cytochrome P450 2D6 (P10635 whole entry): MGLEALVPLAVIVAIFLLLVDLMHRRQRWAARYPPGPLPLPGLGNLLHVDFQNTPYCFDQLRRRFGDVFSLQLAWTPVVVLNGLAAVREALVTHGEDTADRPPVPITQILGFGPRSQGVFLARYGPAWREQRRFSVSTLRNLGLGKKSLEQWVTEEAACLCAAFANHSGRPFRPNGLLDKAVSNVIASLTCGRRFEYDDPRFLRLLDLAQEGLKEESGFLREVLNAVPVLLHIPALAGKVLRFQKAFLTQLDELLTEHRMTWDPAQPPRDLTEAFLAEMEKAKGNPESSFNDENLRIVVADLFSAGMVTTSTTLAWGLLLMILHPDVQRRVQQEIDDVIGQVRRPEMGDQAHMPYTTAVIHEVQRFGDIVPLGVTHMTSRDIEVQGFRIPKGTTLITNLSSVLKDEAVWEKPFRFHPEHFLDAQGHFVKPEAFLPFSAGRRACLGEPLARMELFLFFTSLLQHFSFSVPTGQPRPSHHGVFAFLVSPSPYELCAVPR
Chain of Muscarinic acetylcholine receptor M1 (P11229 whole entry): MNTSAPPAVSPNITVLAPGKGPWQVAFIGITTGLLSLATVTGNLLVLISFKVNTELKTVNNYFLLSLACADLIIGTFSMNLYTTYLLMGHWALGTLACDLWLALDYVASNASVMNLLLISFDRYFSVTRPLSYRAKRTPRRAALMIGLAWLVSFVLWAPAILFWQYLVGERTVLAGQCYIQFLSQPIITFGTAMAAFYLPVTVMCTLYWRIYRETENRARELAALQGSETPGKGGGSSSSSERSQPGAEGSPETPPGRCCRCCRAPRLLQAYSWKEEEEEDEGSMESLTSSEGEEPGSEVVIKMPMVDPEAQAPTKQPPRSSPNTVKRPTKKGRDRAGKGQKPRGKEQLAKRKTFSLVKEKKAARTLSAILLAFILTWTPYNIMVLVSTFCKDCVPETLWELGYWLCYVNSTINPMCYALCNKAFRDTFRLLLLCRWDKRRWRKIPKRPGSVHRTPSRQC
Chain of Voltage-gated inwardly rectifying potassium channel KCNH2 (Q12809 whole entry): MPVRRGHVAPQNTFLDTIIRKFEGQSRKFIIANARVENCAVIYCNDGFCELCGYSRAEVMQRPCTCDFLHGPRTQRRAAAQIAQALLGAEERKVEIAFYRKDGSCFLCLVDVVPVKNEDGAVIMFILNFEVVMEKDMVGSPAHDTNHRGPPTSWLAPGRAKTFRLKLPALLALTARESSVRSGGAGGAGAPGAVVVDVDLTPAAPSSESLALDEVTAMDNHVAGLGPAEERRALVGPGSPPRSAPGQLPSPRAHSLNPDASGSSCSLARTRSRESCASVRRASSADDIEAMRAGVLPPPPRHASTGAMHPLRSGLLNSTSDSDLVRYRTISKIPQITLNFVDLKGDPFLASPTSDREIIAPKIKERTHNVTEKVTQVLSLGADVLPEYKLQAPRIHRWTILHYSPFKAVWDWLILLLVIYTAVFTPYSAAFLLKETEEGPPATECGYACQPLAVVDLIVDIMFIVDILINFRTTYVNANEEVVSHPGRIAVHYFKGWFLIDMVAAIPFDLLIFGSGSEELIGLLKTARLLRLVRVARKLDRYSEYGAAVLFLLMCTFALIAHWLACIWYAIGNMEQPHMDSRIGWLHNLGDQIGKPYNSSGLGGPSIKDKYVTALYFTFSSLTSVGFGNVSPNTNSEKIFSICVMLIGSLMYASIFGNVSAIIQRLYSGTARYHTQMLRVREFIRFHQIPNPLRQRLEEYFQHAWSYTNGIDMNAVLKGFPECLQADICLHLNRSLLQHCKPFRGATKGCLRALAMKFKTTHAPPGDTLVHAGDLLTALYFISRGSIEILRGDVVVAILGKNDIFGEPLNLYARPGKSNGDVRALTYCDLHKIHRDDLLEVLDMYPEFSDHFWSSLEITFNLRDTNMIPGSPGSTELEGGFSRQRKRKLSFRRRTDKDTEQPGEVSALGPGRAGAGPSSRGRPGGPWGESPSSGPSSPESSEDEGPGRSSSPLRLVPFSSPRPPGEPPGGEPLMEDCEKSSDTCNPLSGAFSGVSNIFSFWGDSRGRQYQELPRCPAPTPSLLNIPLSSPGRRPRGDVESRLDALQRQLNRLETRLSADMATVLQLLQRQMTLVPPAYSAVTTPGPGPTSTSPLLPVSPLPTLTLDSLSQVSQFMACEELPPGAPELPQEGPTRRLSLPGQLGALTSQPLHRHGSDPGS

Fc1cc(F)c(F)c(-c2ccc(N[C@H]3C[C@@H]4CN(CC5CCOCC5)C[C@@H]4C3)nn2)c1
IC50 [1]: 145 nM
clearance [2]: 6.1 mL/min/kg
clearance [3]: 17 mL/min/kg
Vd [4]: 10.6 L/kg
half-life [5]: 13 h
half-life [6]: 15 h
Cmax [7]: 17000 ng/mL
Cmax [8]: 181 ng/mL
Tmax [9]: 1.5 h
AUC [10]: 30000 ng·h/mL
Kp [11]: 6.4
Kp uu [12]: 0.61
IC50 [13]: > 10000 nM
IC50 (Cytochrome P450 2D6): > 100000 nM
Emax (CYP1A2): 2.1%
Activity (Rattus norvegicus [14]): 32 s
Activity (Rattus norvegicus [15]): 15.1 s
IC50 [16]: 431 nM
IC50 [17]: > 10000 nM
